# Like-named read-outs stand apart in the source and are kept apart here.
# Columns and labels:
# [1] = test system: anti-PBZ mAb; assay: TRFMs-LFIA competitive lateral flow immunoassay with anti-PBZ mAb immunoprobe; format: binding, mouse; conditions: for IC50: TRFMs-LFIA, coating antigen PBZ-2-BSA, optimal conditions; for CR: cross reactivity = IC50 (PBZ)/IC50 (structural analogue) x 100
# Outline: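 Anti-analyte mAb coupled by EDC/NHS to carboxylated time-resolved fluorescent microspheres, activated in MES pH 6.0. Nitrocellulose strip has a T line of coating antigen (2 mg/mL) and a C line of goat anti-mouse IgG (0.16 mg/mL). Probe (7.5 μg/mL stock) and 100 μL standard are premixed 3 min, then the strip is dipped 3 min. The T/C fluorescence ratio gives B/B0 against log concentration. IC50 is taken at 50% B/B0, and CR = IC50 (analyte)/IC50 (analogue) × 100.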
# [2] = test system: anti-PBZ pAb; conditions: TRFIA, water and soil, ref Liu et al. (2016); cited from earlier work
# [3] = test system: anti-PBZ antibody (mAb or pAb); conditions: icELISA, cited from earlier work
Molecule,IC50 [1] [mg/L],CR [1] [%],IC50 [2] [mg/L],"IC50 ([3]; mAb, soil, ref Jin (2019)) [mg/L]","IC50 ([3]; mAb, wheat, ref Cao et al. (2014)) [mg/L]","IC50 ([3]; pAb, fruits, ref Ouyang et al. (2020)) [mg/L]","IC50 ([3]; pAb, water and soil, ref Wang (2016)) [mg/L]"
CCCCC(O)(Cn1cncn1)c1ccc(Cl)cc1Cl (stereo not drawn) [Hexaconazole],>10,<0.1,–,–,–,–,–
CC(C)(C)[C@@H](O)[C@@H](Cc1ccc(Cl)cc1)n1cncn1 [Paclobutrazol],–,100,0.00109,0.0116,0.0087,0.01326,0.02135
CC(C)(C)C(O)(CCc1ccc(Cl)cc1)Cn1cncn1 (stereo not drawn) [Tebuconazole],>10,<0.1,–,–,–,–,–
CC(C)(C)C(=O)C(Oc1ccc(Cl)cc1)n1cncn1 (stereo not drawn) [Triadimefon],0.44371,2.10,–,–,–,–,–
CC(C)(C)C(O)C(Oc1ccc(Cl)cc1)n1cncn1 (stereo not drawn) [Triadimenol],0.92421,1.01,–,–,–,–,–
CC(C)(C)C(O)/C(=C\c1ccc(Cl)cc1)n1cncn1 (stereo not drawn) [Uniconazole],3.81516,0.25,–,–,–,–,–
Diniconazole,>10,<0.1,–,–,–,–,–
